We go through 19 molecules from ChEMBL document CHEMBL1126125, “Synthesis and antibacterial activity of 1-(substituted pyrrolyl)-7-(substituted amino)-6-fluoro-1,4-dihydro-4-oxo-3- quinolinecarboxylic acids” (1992).

In brackets after ≈: the same amount, converted by molar mass.

Assay [1] concerns Escherichia coli. Kind of assay: In vitro antibacterial activity against Escherichia coli ATCC 25922. The format is functional. Summed up:
(§1)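 Agar dilution MIC. Organisms grown overnight in brain-heart infusion broth at 37 °C. Compound stock of 5 mg/mL serially diluted two-fold in BHI agar, giving final test concentrations of 200 to […] μg/mL. Plates incubated 24 h at 37 °C. MIC read as the lowest concentration that inhibited visible growth.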

Assay [2] concerns Staphylococcus aureus. Kind of assay: In vitro antibacterial activity against Staphylococcus aureus ATCC 6538p. The format is functional. Summed up: as §1

For `Cn1cc(-n2cc(C(=O)O)c(=O)c3cc(F)c(N4CCNCC4)cc32)c([N+](=O)[O-])c1`, the MIC in assay [1] and in assay [2] was 100 µg/mL (≈ 241 µM) each time.

Regarding `CC1CCCN(c2cc3c(cc2F)c(=O)c(C(=O)O)cn3-c2cc([N+](=O)[O-])cn2C)C1` (stereo not drawn), the MIC in assay [1] came out at 100 µg/mL (≈ 233 µM); in assay [2], 3.12 µg/mL (≈ 7.29 µM).

With `CC1CCCN(c2cc3c(cc2F)c(=O)c(C(=O)O)cn3-c2cn(C)cc2[N+](=O)[O-])C1` (stereo not drawn), the results for the MIC in assay [1] and in assay [2] were more than 100 µg/mL and 25 µg/mL (≈ 58.4 µM), respectively.

As to `CN1CCN(c2cc3c(cc2F)c(=O)c(C(=O)O)cn3-c2cc([N+](=O)[O-])cn2C)CC1`, the values for the MIC in assay [1] and in assay [2] were 3.12 µg/mL (≈ 7.28 µM) and 6.25 µg/mL (≈ 14.6 µM), respectively.

Consider `Cn1cc(-n2cc(C(=O)O)c(=O)c3cc(F)c(Cl)cc32)c([N+](=O)[O-])c1`, for which the MIC in assay [1] and in assay [2] was 100 µg/mL (≈ 273 µM) in each case.

On to `Cn1cc(-n2cc(C(=O)O)c(=O)c3cc(F)c(N4CCCNCC4)cc32)c([N+](=O)[O-])c1`, for which the MIC in assay [1] and in assay [2] was 100 µg/mL (≈ 233 µM) throughout.

As for `Cn1cc([N+](=O)[O-])cc1-n1cc(C(=O)O)c(=O)c2cc(F)c(N3CCCC3)cc21`, the MIC in assay [1] is 12.5 µg/mL (≈ 31.2 µM); in assay [2] it was 0.78 µg/mL (≈ 1.95 µM).

Consider `CN1CCN(c2cc3c(cc2F)c(=O)c(C(=O)O)cn3-c2ccc([N+](=O)[O-])cc2)CC1`, for which the MIC was 12.5 µg/mL (≈ 29.3 µM) in assay [1] and 25 µg/mL (≈ 58.6 µM) in assay [2].

On to `Cn1cc(N)c(-n2cc(C(=O)O)c(=O)c3cc(F)c(N4CCNCC4)cc32)c1`, for which the MIC in assay [1] amounted to 50 µg/mL (≈ 130 µM); in assay [2], 100 µg/mL (≈ 259 µM).

For the molecule `Cn1cc([N+](=O)[O-])cc1-n1cc(C(=O)O)c(=O)c2cc(F)c(Cl)cc21`, the MIC is 100 µg/mL (≈ 273 µM) in assay [1] and 50 µg/mL (≈ 137 µM) in assay [2].

For `O=C(O)c1cn(-c2ccc([N+](=O)[O-])cc2)c2cc(Cl)c(F)cc2c1=O`, the MIC in assay [1] was determined as 12.5 µg/mL (≈ 34.5 µM); in assay [2], 6.25 µg/mL (≈ 17.2 µM).

For `O=C(O)c1cn(-c2ccc([N+](=O)[O-])cc2)c2cc(N3CCCC3)c(F)cc2c1=O`, the MIC in assay [1] and in assay [2] was more than 100 µg/mL in each case.

With `CN1CCN(c2cc3c(cc2F)c(=O)c(C(=O)O)cn3-c2cn(C)cc2[N+](=O)[O-])CC1`, the MIC in assay [1] and in assay [2] was 100 µg/mL (≈ 233 µM) throughout.

Regarding `Cn1cc(-n2cc(C(=O)O)c(=O)c3cc(F)c(N4CCCC4)cc32)c([N+](=O)[O-])c1`, the MIC in assay [1] and in assay [2] was more than 100 µg/mL each time.

Regarding `Cn1cc(-n2cc(C(=O)O)c(=O)c3cc(F)c(N4CCCCC4)cc32)c([N+](=O)[O-])c1`, the MIC in assay [1] is 100 µg/mL (≈ 241 µM); in assay [2] it was 50 µg/mL (≈ 121 µM).

As for `CC1CCCN(c2cc3c(cc2F)c(=O)c(C(=O)O)cn3-c2ccc([N+](=O)[O-])cc2)C1` (stereo not drawn), the MIC in assay [1] and in assay [2] was more than 100 µg/mL each time.

Regarding `CC1CCN(c2cc3c(cc2F)c(=O)c(C(=O)O)cn3-c2cn(C)cc2[N+](=O)[O-])CC1`, the MIC is more than 100 µg/mL in assay [1] and 12.5 µg/mL (≈ 29.2 µM) in assay [2].

`CC1CN(c2cc3c(cc2F)c(=O)c(C(=O)O)cn3-c2cn(C)cc2[N+](=O)[O-])CCN1` (stereo not drawn): the MIC in assay [1] and in assay [2] was 100 µg/mL (≈ 233 µM) each time.

As for `CN1CCN(c2cc3c(cc2F)c(=O)c(C(=O)O)cn3-c2ccc(F)cc2)CC1` [DIFLOXACIN], the MIC in assay [1] was determined as 0.39 µg/mL (≈ 0.976 µM); in assay [2], 0.195 µg/mL (≈ 0.488 µM).
